Published values pooled from the literature.
Compare with care: the assays were run in different laboratories.
ABL1 Q252H non-phosphorylated: Tyrosine-protein kinase ABL1, non-phosphorylated (ABL1, Homo sapiens, UniProt P00519, Q252H)
ABL1 phosphorylated: Tyrosine-protein kinase ABL1, phosphorylated (ABL1, Homo sapiens, UniProt P00519)
ABL1 E255K phosphorylated: Tyrosine-protein kinase ABL1, phosphorylated (ABL1, Homo sapiens, UniProt P00519, E255K)
ABL1 T315I non-phosphorylated: Tyrosine-protein kinase ABL1, non-phosphorylated (ABL1, Homo sapiens, UniProt P00519, T315I)
ABL1 Q252H phosphorylated: Tyrosine-protein kinase ABL1, phosphorylated (ABL1, Homo sapiens, UniProt P00519, Q252H)
ABL1 F317L phosphorylated: Tyrosine-protein kinase ABL1, phosphorylated (ABL1, Homo sapiens, UniProt P00519, F317L)
ABL1 non-phosphorylated: Tyrosine-protein kinase ABL1, non-phosphorylated (ABL1, Homo sapiens, UniProt P00519)
ABL1 F317L non-phosphorylated: Tyrosine-protein kinase ABL1, non-phosphorylated (ABL1, Homo sapiens, UniProt P00519, F317L)
ABL1 M351T: Tyrosine-protein kinase ABL1 (ABL1, Homo sapiens, UniProt P00519, M351T)

Compound | target | observed | method | tested at | remaining binding [%]
Nc1ncc2c(n1)-c1c([nH]c3ccc(C#CC4CC4)cc13)CCCC2 | ABL1 Q252H non-phosphorylated | binding | competition with immobilised ligand | 1 µM | 93
O=C(NCc1ncc(C(F)(F)F)cc1Cl)c1ccc2c(c1)C1(CCS(=O)(=O)CC1)[C@H](C1CC1)N2S(=O)(=O)c1ccc(F)cc1 | ABL1 phosphorylated | cell-free assay | competition with immobilised ligand | 1 µM | 71
O=C(NCC1CCOCC1)c1n[nH]cc1NC(=O)c1c(F)cccc1F | Tyrosine-protein kinase ABL1, phosphorylated (ABL1, Homo sapiens, UniProt P00519, F317I) | binding | competition with immobilised ligand | 1 µM | 84
COC(=O)Nc1nc2ccc(C(=O)c3ccccc3)cc2[nH]1 | ABL1 E255K phosphorylated | cell-free assay | competition with immobilised ligand | 10 µM | 2.2
O=C(c1ccc(Nc2ncc(Cl)c(-c3ccc(Cl)s3)n2)cc1)N1CCC(N2CCCC2)CC1 | ABL1 T315I non-phosphorylated | binding | competition with immobilised ligand | 1 µM | 0
C[C@@H](c1ccc(-n2cnc3c(N)ncnc32)cc1)N1CCc2nn(C)c(Cc3ccccc3)c2C1=O | ABL1 T315I non-phosphorylated | binding | competition with immobilised ligand | 0.1 µM | 33
O=C(Nc1c[nH]nc1C(=O)NC1CCNCC1)c1cc(F)cc(F)c1 | ABL1 Q252H non-phosphorylated | binding | competition with immobilised ligand | 1 µM | 100
CCc1ccccc1C(=O)Nc1n[nH]c2c(C)c(F)c(C3C(C#N)=C(C)N(C)C(C)=C3C#N)cc12 | ABL1 Q252H non-phosphorylated | cell-free assay | competition with immobilised ligand | 1 µM | 82
CN(C)c1nccc(-c2cnc3ncccn23)n1 | Tyrosine-protein kinase ABL1 (ABL1, Homo sapiens, UniProt P00519, E255K) | binding |  | 1 µM | 42
COc1cnc(Nc2cccc(S(N)(=O)=O)c2)nc1N1CCN(c2ccccc2)CC1 | ABL1 E255K phosphorylated | binding | competition with immobilised ligand | 1 µM | 84
Cc1nc(Cc2cccc(C(F)(F)F)c2)sc1-c1ccc(C(N)=O)nc1 | ABL1 Q252H phosphorylated | cell-free assay | competition with immobilised ligand | 1 µM | 100
O=C(NCCCN1CCOCC1)c1ccc(Nc2ncc(Cl)c(-c3ccc(Cl)s3)n2)cc1 | ABL1 F317L phosphorylated | binding | competition with immobilised ligand | 1 µM | 80
CNC(=O)[C@@H]1CC[C@@H](n2c(-c3ccc4cnccc4c3)nc3ccc(C(=O)NCc4cccc(C(N)=O)c4)cc32)C1 | ABL1 non-phosphorylated | binding | competition with immobilised ligand | 1 µM | 69
C[C@@H]1CN(c2cc(-c3n[nH]c4ccc(OC5(C)CC5)cc34)ncn2)C[C@H](C)O1 | ABL1 phosphorylated | cell-free assay | competition with immobilised ligand | 0.1 µM | 67
N[C@H]1CCN(c2nccc(-c3cnn4ncccc34)n2)C1 | ABL1 phosphorylated | binding |  | 1 µM | 88
c1cncc(-c2cccc(Nc3nccc(NC4CCCCC4)n3)c2)c1 | ABL1 Q252H non-phosphorylated | binding | competition with immobilised ligand | 10 µM | 20
CC1CCCN1c1nccc(-c2cnn3ncccc23)n1 (stereo not shown) | ABL1 phosphorylated | binding |  | 1 µM | 96
CCOC(=O)c1cc2cc(-c3cc(C(=O)NCc4ccc(C(=O)O)cc4)nn3C)ccc2[nH]1 | Tyrosine-protein kinase ABL1, phosphorylated (ABL1, Homo sapiens, UniProt P00519, H396P) | cell-free assay | competition with immobilised ligand | 0.1 µM | 85
Cc1cnc(Nc2ccc(C(=O)N3CCC(N4CCCC4)CC3)cc2)nc1-c1cc2ccccc2s1 | ABL1 F317L non-phosphorylated | binding | competition with immobilised ligand | 1 µM | 59

Compound | target | observed | method | tested at | remaining binding [%]
c1cnn2ncc(-c3ccnc(N4CCC45COC5)n3)c2c1 | ABL1 non-phosphorylated | binding |  | 1 µM | 68
C=CC(=O)N1CCC(C(=O)NCC(=O)N2CCN(c3nc(-c4cnc(N)nc4C(F)F)nc(N4CCOCC4)n3)CC2)CC1 | ABL1 Q252H phosphorylated | binding | competition with immobilised ligand | 1 µM | 100
N#Cc1ccc(Nc2ccc3[nH]c(=O)[nH]c3c2)c(Cl)c1 | ABL1 F317L non-phosphorylated | cell-free assay | competition with immobilised ligand | 1 µM | 100
CC(C)(C)c1ccc(-c2nc(CBr)nn2-c2cccc(O)c2)cc1 | ABL1 phosphorylated | cell-free assay | competition with immobilised ligand | 10 µM | 85
COc1ccnn2ncc(-c3ccnc(N(C)C)n3)c12 | Tyrosine-protein kinase ABL1 (ABL1, Homo sapiens, UniProt P00519, F317L) | binding |  | 1 µM | 85
O=C(NCCCN1CCOCC1)c1ccc(Nc2nccc(-c3cc4ccccc4s3)n2)cc1 | ABL1 non-phosphorylated | binding | competition with immobilised ligand | 1 µM | 37
COc1ncc2cc3ccccc3nc2c1C#N | ABL1 phosphorylated | cell-free assay | competition with immobilised ligand | 5 µM | 93
O=C(c1ccc(Nc2ncc(Cl)c(-c3cc4ccccc4s3)n2)cc1)N1CCC(N2CCCC2)CC1 | ABL1 T315I non-phosphorylated | binding | competition with immobilised ligand | 1 µM | 0.9
C[C@@H]1CCN(c2nccc(-c3cnn4ncccc34)n2)C1 | ABL1 M351T | binding |  | 1 µM | 100
CN1CCN(c2ccc(Nc3nccc(-c4ccccc4)n3)cc2C(F)(F)F)CC1 | Tyrosine-protein kinase ABL1 (ABL1, Homo sapiens, UniProt P00519, F317I) | binding |  | 10 µM | 100
CCN1CCN(Cc2ccc(C(=O)Nc3ccc(C)c(Oc4ccc5c(c4)CC(=O)N5)c3)cc2C(F)(F)F)CC1 | ABL1 F317L phosphorylated | binding | competition with immobilised ligand | 1 µM | 9.6
COc1cnc(Nc2cccc(S(N)(=O)=O)c2)nc1N1CCN(c2ccccc2)C(=O)C1 | ABL1 Q252H non-phosphorylated | binding | competition with immobilised ligand | 1 µM | 95
N#Cc1ccccc1CSc1nnc2c(n1)[nH]c1ccccc12 | ABL1 non-phosphorylated | binding | competition with immobilised ligand | 10 µM | 86
F[C@@H]1CCN(c2nccc(-c3cnn4ncccc34)n2)C1 | Tyrosine-protein kinase ABL1 (ABL1, Homo sapiens, UniProt P00519, T315I) | binding |  | 1 µM | 100
CCC(=O)N[C@@H]1CC[C@H](C(=O)N(C)c2ccc(-c3nc4ccccc4o3)cc2)C1 | ABL1 Q252H non-phosphorylated | cell-free assay | competition with immobilised ligand | 1 µM | 77
CN(C)c1nccc(-c2cnn3ncccc23)n1 | ABL1 M351T | binding |  | 1 µM | 100
O=C(c1ccc(Nc2nccc(-c3cc4ccccc4s3)n2)cc1)N1CCC(N2CCCC2)CC1 | ABL1 non-phosphorylated | binding | competition with immobilised ligand | 1 µM | 18
CN(c1ccnc(CNc2nc(Nc3ccc4c(c3)CC(=O)N4)ncc2C(F)(F)F)n1)S(C)(=O)=O | ABL1 phosphorylated | cell-free assay | competition with immobilised ligand | 1 µM | 40
